According to ChEMBL document CHEMBL4477254, “Synthesis and biological evaluation of some novel triazole hybrids of curcumin mimics and their selective anticancer activity against breast and prostate cancer cell lines” (Bioorg Med Chem Lett, 2016):
Values after ≈ are worked out from the molar mass of the structure shown.

Assays:
MCF7 [1] = experiment: Cytotoxicity against human MCF7 cells assessed as decrease in cell viability after 24 hrs by MTT assay; format: functional, cell-based; conditions: MCF7, 24 h
Method in brief: (§1)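 Cell viability by MTT after 24 h compound exposure; curcumin as standard. IC50 in µM from three independent experiments, expressed as mean ± SE.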

MDA-MB-231 [2] = experiment: Cytotoxicity against human MDA-MB-231 cells assessed as decrease in cell viability after 24 hrs by MTT assay; format: functional, cell-based; conditions: MDA-MB-231, 24 h; method in brief: as §1
4T1 [3] = experiment: Cytotoxicity against mouse 4T1 cells assessed as decrease in cell viability after 24 hrs by MTT assay; format: functional, cell-based; conditions: 4T1, 24 h; method in brief: as §1
PC-3 [4] = experiment: Cytotoxicity against human PC3 cells assessed as decrease in cell viability after 24 hrs by MTT assay; format: functional, cell-based; conditions: PC-3, 24 h; method in brief: as §1
DU-145 [5] = experiment: Cytotoxicity against human DU145 cells assessed as decrease in cell viability after 24 hrs by MTT assay; format: functional, cell-based; conditions: DU-145, 24 h; method in brief: as §1
HEK293 = experiment: Cytotoxicity against human HEK293 cells assessed as decrease in cell viability after 24 hrs by MTT assay; format: cell-based; conditions: HEK293, 24 h; method in brief: as §1
DU-145 [6] = experiment: Potency index, ratio of curcumin IC50 to compound IC50 in human DU145 cells; format: functional
Method in brief: (§2)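 IC50 came from an MTT viability assay after 24 h compound exposure, with curcumin run as the standard. Values are mean ± SE of three independent experiments. The index is the curcumin IC50 divided by the compound IC50 in the same cell line.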

PC-3 [7] = experiment: Potency index, ratio of curcumin IC50 to compound IC50 in human PC3 cells; format: functional; method in brief: as §2
MDA-MB-231 [8] = experiment: Potency index, ratio of curcumin IC50 to compound IC50 in human MDA-MB-231 cells; format: functional; method in brief: as §2
PC-3 [9] = experiment: Induction of mitochondrial membrane depolarization in human PC3 cells at 3 uM after 24 hrs by JC-1 staining based flow cytometry (reference value: 4.51%); format: functional
MCF7 [10] = experiment: Induction of mitochondrial membrane depolarization in human MCF7 cells at 10 uM after 24 hrs by JC-1 staining based flow cytometry (reference value: 11%); format: functional
4T1 [11] = experiment: Potency index, ratio of curcumin IC50 to compound IC50 in mouse 4T1 cells; format: functional; method in brief: as §2
[12] = Solubility of the compound in distilled water after 24 hrs by HPLC based shake flask method; format: physicochemical
[13] = Drug metabolism in liver microsomes (unknown origin) assessed as compound remaining after 5 mins in presence of NADPH by UPLC analysis; format: ADME, Microsome; conditions: read-out: Drug metabolism
Method in brief: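 Microsomal metabolic stability; percentage of compound remaining intact measured after 5 min incubation in presence of microsomes.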

[14] = Elimination rate constant in liver microsomes (unknown origin) assessed as compound remaining measured up to 60 mins by UPLC analysis; format: ADME, Microsome
[15] = Half life in liver microsomes (unknown origin) in presence of NADPH by UPLC analysis; format: ADME, Microsome
[16] = Intrinsic clearance in liver microsomes (unknown origin) assessed per mg of protein in presence of NADPH by UPLC analysis; format: ADME, Microsome
[17] = Intrinsic hepatic clearance in liver microsomes (unknown origin) assessed per mg of protein in presence of NADPH by UPLC analysis; format: ADME, Microsome; conditions: read-out: CLH (converted)

| SMILES | IC50 (MCF7 [1]) | IC50 (MDA-MB-231 [2]) | IC50 (4T1 [3]) | IC50 (PC-3 [4]) | IC50 (DU-145 [5]) | IC50 (HEK293) | Ratio IC50 (DU-145 [6]) | Ratio IC50 (PC-3 [7]) | Ratio IC50 (MDA-MB-231 [8]) | Activity (PC-3 [9]) | Activity (MCF7 [10]) | Ratio IC50 (4T1 [11]) | solubility thermodynamic at 24 h [12] | remaining at 5 min [13] | k el at 1 h [14] | half-life [15] | CLint [16] | CLint scaled [17] |
| --- | --- | --- | --- | --- | --- | --- | --- | --- | --- | --- | --- | --- | --- | --- | --- | --- | --- | --- |
| COc1ccc(/C=C2\CN(Cc3cn(Cc4cccc(Cl)c4)nn3)C/C(=C\c3ccc(OC)cc3)C2=O)cc1 | 99 µM | 98 µM | 56.6 µM | 32.5 µM | 15.4 µM | > 100 µM | ≤ 9.5 | <=5.7 | – | – | – | – | – | – | – | – | – | – |
| COc1cccc2c1C(=O)c1c(O)c3c(c(O)c1C2=O)C[C@@](O)(C(=O)CO)C[C@@H]3O[C@H]1C[C@H](N)[C@H](O)[C@H](C)O1 [DOXORUBICIN] | – | 1.6 µM | 0.99 µM | – | 1.6 µM | 7.2 µM | – | – | – | – | – | – | – | – | – | – | – | – |
| COc1ccc(/C=C2\CN(C(=S)SCc3cn(Cc4ccccc4F)nn3)C/C(=C\c3ccc(OC)cc3)C2=O)cc1 | 79.4 µM | > 100 µM | 49.9 µM | 31.5 µM | 54.5 µM | – | – | <=5.7 | – | – | – | – | – | – | – | – | – | – |
| COc1ccc(/C=C2\CN(C(=S)SCc3cn(Cc4cccc(Cl)c4)nn3)C/C(=C\c3ccc(OC)cc3)C2=O)cc1 | 32 µM | 32 µM | 69.7 µM | > 80 µM | > 80 µM | > 100 µM | – | – | <=8.3 | – | – | – | – | – | – | – | – | – |
| N#CC(C#N)=NNc1cccc(Cl)c1 [CARBONYL CYANIDE M-CHLOROPHENYLHYDRAZONE] | – | – | – | – | – | – | – | – | – | 35.82% | 86.65% | – | – | – | – | – | – | – |
| O=C1/C(=C/c2ccccc2F)CN(Cc2cn(Cc3cccc(Cl)c3)nn2)C/C1=C\c1ccccc1F | 12 µM | 12 µM | 6.1 µM | 6.8 µM | 4.3 µM | 33.1 µM | ≤ 9.5 | <=5.7 | <=8.3 | – | – | <=9.3 | – | – | – | – | – | – |
| Cc1ccc(/C=C2\CN(Cc3cn(Cc4ccccc4Cl)nn3)C/C(=C\c3ccc(C)cc3)C2=O)cc1 | 66.7 µM | 29 µM | 23.2 µM | 8.9 µM | 10.5 µM | 91.5 µM | ≤ 9.5 | <=5.7 | <=8.3 | – | – | <=9.3 | – | – | – | – | – | – |
| O=C1/C(=C/c2ccccc2F)CN(Cc2cn(Cc3ccccc3Cl)nn2)C/C1=C\c1ccccc1F | 10 µM | 16.5 µM | 5.3 µM | 7.1 µM | 7.5 µM | 33.2 µM | ≤ 9.5 | <=5.7 | <=8.3 | – | – | <=9.3 | – | – | – | – | – | – |
| COc1ccc(/C=C2\CN(Cc3cn(Cc4ccccc4F)nn3)C/C(=C\c3ccc(OC)cc3)C2=O)cc1 | ≥ 100 µM | 67.2 µM | 39.4 µM | 39.9 µM | 32.6 µM | > 100 µM | ≤ 9.5 | – | <=8.3 | – | – | <=9.3 | – | – | – | – | – | – |
| Cc1ccc(/C=C2\CN(C(=S)SCc3cn(Cc4ccccc4Cl)nn3)C/C(=C\c3ccc(C)cc3)C2=O)cc1 | > 100 µM | 93.2 µM | 49.3 µM | > 80 µM | > 80 µM | – | – | – | – | – | – | <=9.3 | – | – | – | – | – | – |
| Cc1ccc(/C=C2\CN(Cc3cn(Cc4ccc(F)cc4)nn3)C/C(=C\c3ccc(C)cc3)C2=O)cc1 | 29 µM | 26.8 µM | 57.2 µM | 65.6 µM | 49.7 µM | – | – | – | <=8.3 | – | – | – | – | – | – | – | – | – |
| Cc1ccc(/C=C2\CN(Cc3cn(Cc4cccc(Cl)c4)nn3)C/C(=C\c3ccc(C)cc3)C2=O)cc1 | 10 µM | 9 µM | 29.3 µM | 29.3 µM | 33.1 µM | 73.5 µM | ≤ 9.5 | <=5.7 | <=8.3 | – | – | <=9.3 | – | – | – | – | – | – |
| O=C1/C(=C/c2ccccc2F)CN(C(=S)SCc2cn(Cc3ccccc3F)nn2)C/C1=C\c1ccccc1F | 51.6 µM | 57.6 µM | 30.7 µM | > 80 µM | > 80 µM | – | – | – | <=8.3 | – | – | <=9.3 | – | – | – | – | – | – |
| COc1ccc(/C=C2\CN(C(=S)SCc3cn(Cc4ccc(F)cc4)nn3)C/C(=C\c3ccc(OC)cc3)C2=O)cc1 | > 100 µM | > 100 µM | > 100 µM | 45.6 µM | 74.6 µM | – | – | – | – | – | – | – | – | – | – | – | – | – |
| O=C1/C(=C/c2ccccc2F)CN(C(=S)SCc2cn(Cc3ccc(F)cc3)nn2)C/C1=C\c1ccccc1F | 56.9 µM | 58.8 µM | 9.9 µM | > 80 µM | 35.7 µM | 51.3 µM | – | – | <=8.3 | – | – | <=9.3 | – | – | – | – | – | – |
| O=C1/C(=C/c2ccccc2F)CN(Cc2cn(Cc3ccccc3F)nn2)C/C1=C\c1ccccc1F | 6 µM | 16 µM | 6.5 µM | 19.7 µM | 10.6 µM | 41.2 µM | ≤ 9.5 | <=5.7 | <=8.3 | – | – | <=9.3 | – | – | – | – | – | – |
| Cc1ccc(/C=C2\CN(C(=S)SCc3cn(Cc4ccc(F)cc4)nn3)C/C(=C\c3ccc(C)cc3)C2=O)cc1 | 81.6 µM | 45.6 µM | 29.3 µM | 45.5 µM | 38.8 µM | – | ≤ 9.5 | – | <=8.3 | – | – | <=9.3 | – | – | – | – | – | – |
| Cc1ccc(/C=C2\CN(C(=S)SCc3cn(Cc4cccc(Cl)c4)nn3)C/C(=C\c3ccc(C)cc3)C2=O)cc1 | > 100 µM | 83 µM | 53.4 µM | > 80 µM | > 80 µM | – | – | – | – | – | – | – | – | – | – | – | – | – |
| COc1ccc(/C=C2\CN(C(=S)SCc3cn(Cc4ccccc4Cl)nn3)C/C(=C\c3ccc(OC)cc3)C2=O)cc1 | > 100 µM | > 100 µM | > 100 µM | 60.1 µM | > 80 µM | – | – | – | – | – | – | – | – | – | – | – | – | – |
| Cc1ccc(/C=C2\CN(C(=S)SCc3cn(Cc4ccccc4F)nn3)C/C(=C\c3ccc(C)cc3)C2=O)cc1 | > 100 µM | 91.5 µM | 28.4 µM | > 80 µM | 80 µM | – | – | – | – | – | – | <=9.3 | – | – | – | – | – | – |
| O=C1/C(=C/c2ccccc2F)CN(C(=S)SCc2cn(Cc3cccc(Cl)c3)nn2)C/C1=C\c1ccccc1F | > 100 µM | > 100 µM | > 100 µM | 80 µM | > 80 µM | – | – | – | – | – | – | – | – | – | – | – | – | – |
| COc1cc(/C=C/C(=O)CC(=O)/C=C/c2ccc(O)c(OC)c2)ccc1O [CURCUMIN] | 83.1 µM | 75.3 µM | 49.4 µM | 39 µM | 41 µM | 94.1 µM | – | – | – | – | – | – | 0.06 µg/mL (≈ 0.163 µM) | 45% | 0.00085 s⁻¹ | 13.7 min | 101 µL/min/mg | 182 L/h/kg |
| O=C1/C(=C/c2ccccc2F)CN(C(=S)SCc2cn(Cc3ccccc3Cl)nn2)C/C1=C\c1ccccc1F | 78.7 µM | 100 µM | 43.6 µM | > 80 µM | 46.3 µM | – | – | – | – | – | – | <=9.3 | – | – | – | – | – | – |
| COc1ccc(/C=C2\CN(Cc3cn(Cc4ccccc4Cl)nn3)C/C(=C\c3ccc(OC)cc3)C2=O)cc1 | > 100 µM | > 100 µM | 11.4 µM | 36.3 µM | 17.8 µM | – | ≤ 9.5 | <=5.7 | – | – | – | <=9.3 | – | – | – | – | – | – |
| COc1ccc(/C=C2\CN(Cc3cn(Cc4ccc(F)cc4)nn3)C/C(=C\c3ccc(OC)cc3)C2=O)cc1 | > 100 µM | 70.7 µM | 49.3 µM | 67.5 µM | 59.4 µM | – | – | – | <=8.3 | – | – | <=9.3 | – | – | – | – | – | – |
| O=c1[nH]cc(F)c(=O)[nH]1 [FLUOROURACIL] | – | 19 µM | 23 µM | 13.3 µM | 24.2 µM | 40 µM | – | – | – | – | – | – | – | – | – | – | – | – |
| COC(=O)Nc1nc2cc(C(=O)c3cccs3)ccc2[nH]1 [NOCODAZOLE] | 0.42 µM | 1.1 µM | 1.3 µM | 2.5 µM | 2.2 µM | 5.1 µM | – | – | – | – | – | – | – | – | – | – | – | – |
